Experimental data as given in ChEMBL document CHEMBL1123741 (J Med Chem, 1987).
Values after ≈ are worked out from the molar mass of the structure shown.

B1: Thymidine kinase, cytosolic (Homo sapiens), P04183 (protein)
chain: MSCINLPTVLPGSPSKTRGQIQVILGPMFSGKSTELMRRVRRFQIAQYKCLVIKYAKDTRYSSSFCTHDRNTMEALPACLLRDVAQEALGVAVIGIDEGQFFPDIVEFCEAMANAGKTVIVAALDGTFQRKPFGAILNLVPLAESVVKLTAVCMECFREAAYTKRLGTEKEVEVIGGADKYHSVCRLCYFKKASGQPAGPDNKENCPVPGKPGEAVAARKLFAPQQILQCSPAN

Columns and labels:
Cavia porcellus [1] = species: Cavia porcellus; assay: Compound (5%) was evaluated for its effect on (no. of areas = 3) mean area under lesion score-day curve in HSV-1 cutaneous infection of guinea pig; expressed as mean area under lesion score-day curve; type: functional
Cavia porcellus [2] = species: Cavia porcellus; assay: Compound (5%) was evaluated for its effect on (no. of areas = 3)maximum score in HSV-1 cutaneous infection of guinea pig; expressed as maximum score; type: functional
Cavia porcellus [3] = species: Cavia porcellus; assay: Compound (5%) was evaluated for its effect on (no. of areas = 4)mean peak lesion score in HSV-1 cutaneous infection of guinea pig; expressed as mean peak lesion score; type: functional
Cavia porcellus [4] = species: Cavia porcellus; assay: Compound (5%) was evaluated for its effect on (no. of areas =3) time to start healing in HSV-1 cutaneous infection of guinea pig; expressed as time to start healing; type: functional
Mus musculus [5] = assay: Compound was evaluated for its effect of HSV -2 induced mortality in mice measured as survivors/total (%) at the dose of 25 mg/kg per day; 5/10; type: functional
Method in brief: (§1)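 Female Swiss mice, 16–18 g, anesthetized and inoculated intracerebrally with 10 LD50 of HSV 2 (G strain), then randomized into groups of 8–12. Dosing was ip, b.i.d. for 5 consecutive days, starting 1 h postinfection. Mortality was followed for 21 days. P values were from the two-tailed Fisher exact test for survivors and the Gehan-Wilcoxon test for mean survival time.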

Mus musculus [6] = assay: Compound was evaluated for its effect of HSV -2 induced mortality in mice measured as survivors/total (%) at the dose of 50 mg/kg per day; 5/10; type: functional; method in brief: as §1
Mus musculus [7] = assay: Compound was evaluated for its effect of HSV -2 induced mortality in mice measured as survivors/total (%) at the dose of 100 mg/kg per day; 3/10; type: functional; method in brief: as §1
Mus musculus [8] = assay: Compound was evaluated for its effect of HSV -2 induced mortality in mice measured as survivors/total (%) at the dose of 12.5 mg/kg per day; 2/10; type: functional; method in brief: as §1
Mus musculus [9] = assay: Compound was evaluated for its effect of HSV -2 induced mortality in mice measured as survivors/total (%) at the dose of 200 mg/kg per day; 6/10; type: functional; method in brief: as §1
Mus musculus [10] = assay: Compound was evaluated for its effect on HSV -2 induced mortality in mice measured as mean survival time (MST) at the dose of 100 mg/kg per day; type: functional; method in brief: as §1
Mus musculus [11] = assay: Compound was evaluated for its effect on HSV -2 induced mortality in mice measured as mean survival time (MST) at the dose of 12.5 mg/kg per day; type: functional; method in brief: as §1
Mus musculus [12] = assay: Compound was evaluated for its effect on HSV -2 induced mortality in mice measured as mean survival time (MST) at the dose of 200 mg/kg per day; type: functional; method in brief: as §1
Mus musculus [13] = assay: Compound was evaluated for its effect on HSV -2 induced mortality in mice measured as mean survival time (MST) at the dose of 25 mg/kg per day; type: functional; method in brief: as §1
Vero [14] = assay: Compound was evaluated for antiviral activity against Herpes simplex virus (HSV) -1 (BW) in Vero cell cultures; type: functional; settings: Chlorocebus sabaeus, read-out: ID50 (the source's name)
Method in brief: (§2)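 Vero cell cultures were infected with HSV-1 strain BWˢ or HSV-2 strain MS. Antiviral activity was read by the dye-uptake method. The 50% inhibitory dose (ID50) was obtained by linear regression.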

Vero [15] = assay: Compound was evaluated for antiviral activity against Herpes simplex virus (HSV) -2 (MS) in Vero cell cultures; type: functional; settings: Chlorocebus sabaeus, read-out: ID50 (the source's name); method in brief: as §2
Mus musculus [16] = assay: Compound was evaluated for its effect on HSV -2 induced mortality in mice measured as mean survival time (MST) at the dose of 50 mg/kg per day; type: functional; method in brief: as §1
Cavia porcellus [17] = species: Cavia porcellus; assay: Compound (5%) was evaluated for its effect on (no. of areas = 4)maximum score in HSV-1 cutaneous infection of guinea pig; expressed as maximum score; type: functional
Cavia porcellus [18] = species: Cavia porcellus; assay: Compound (5%) was evaluated for its effect on (no. of areas = 4) mean area under lesion score-day curve in HSV-1 cutaneous infection of guinea pig; expressed as mean area under lesion score-day curve; type: functional
Cavia porcellus [19] = species: Cavia porcellus; assay: Compound (5%) was evaluated for its effect on (no. of areas = 4) time to start healing in HSV-1 cutaneous infection of guinea pig; expressed as time to start healing; type: functional
Mus musculus [20] = assay: Compound was evaluated for its effect of HSV -2 induced mortality in mice measured as survivors/total (%) at the dose of 25 mg/kg per day; 3/9; type: functional; method in brief: as §1
Mus musculus [21] = assay: Compound was evaluated for its effect of HSV -2 induced mortality in mice measured as survivors/total (%) at the dose of 50 mg/kg per day; 4/10; type: functional; method in brief: as §1
Mus musculus [22] = assay: Compound was evaluated for its effect of HSV -2 induced mortality in mice measured as survivors/total (%) at the dose of 100 mg/kg per day; 3/8; type: functional; method in brief: as §1
Mus musculus [23] = assay: Compound was evaluated for its effect ofHSV -2 induced mortality in mice measured as survivors/total (%) at the dose of 100 mg/kg per day; 5/10; type: functional; method in brief: as §1
Mus musculus [24] = assay: Compound was evaluated for its effect ofHSV -2 induced mortality in mice measured as survivors/total (%) at the dose of 12.5 mg/kg per day; 2/10; type: functional; method in brief: as §1
Mus musculus [25] = assay: Compound was evaluated for its effect ofHSV -2 induced mortality in mice measured as survivors/total (%) at the dose of 25 mg/kg per day; 0/10; type: functional; method in brief: as §1
Mus musculus [26] = assay: Compound was evaluated for its effect ofHSV -2 induced mortality in mice measured as survivors/total (%) at the dose of 50 mg/kg per day; 3/10; type: functional; method in brief: as §1
Mus musculus [27] = assay: Compound was evaluated for its effect on HSV -2 induced mortality in mice measured as survivors/total (%) at the dose of 200 mg/kg per day; 6/12; type: functional; method in brief: as §1
Cavia porcellus [28] = species: Cavia porcellus; assay: Compound (5%) was evaluated for its effect on (no. of areas = 3) time to start healing in HSV-1 cutaneous infection of guinea pig; expressed as time to start healing; type: functional
Human alphaherpesvirus 1 = assay: Compound (5%) was evaluated for its effect on (no. of areas = 3)mean peak lesion score in HSV-1 cutaneous infection of guinea pig; expressed as mean peak lesion score; type: functional
[29] = substrate: Cc1cn([C@@H]2O[C@H](CO)[C@@H](O)[C@@H]2F)c(=O)[nH]c1=O; settings: Chlorocebus sabaeus; Vero
[30] = substrate: NC1=NC(=O)C2N=CN(COCCO)C2=N1; settings: Chlorocebus sabaeus; Vero
[31] = substrate: O=c1[nH]c(=O)n([C@@H]2O[C@H](CO)[C@@H](O)[C@@H]2F)cc1I; settings: Chlorocebus sabaeus; Vero

Molecule | Activity (Cavia porcellus [1]) | Activity (Cavia porcellus [2]) [days] | Activity (Cavia porcellus [3]) | Activity (Mus musculus [8]) [%] | MST (Mus musculus [10]) [days] | MST (Mus musculus [11]) [days] | MST (Mus musculus [12]) [days] | MST (Mus musculus [13]) [days] | IC50 (Vero [14]) [µg/mL] | IC50 (Vero [15]) [µg/mL] | MST (Mus musculus [16]) [days] | Activity (Cavia porcellus [17]) [days] | Activity (Cavia porcellus [18]) | Activity (Cavia porcellus [19]) [days] | also measured
O=c1[nH]c(=O)n([C@@H]2O[C@H](CO)[C@@H](O)[C@@H]2F)cc1I [FIALURIDINE] | 9.6 | 3 | 1 | 2 | 13 | 10 | 21 | 18 | 0.96 (≈ 2.58 µM) | 0.64 (≈ 1.72 µM) | 18 | – | – | – | Activity (Cavia porcellus [4]): 4.67 days; Activity (Mus musculus [5]): 5%; Activity (Mus musculus [6]): 5%; Activity (Mus musculus [7]): 3%; Activity (Mus musculus [9]): 6%
NC1=NC(=O)C2N=CN(COCCO)C2=N1 (stereo not given) | – | – | 2.5 | 2 | 13 | 8 | – | 10 | 0.7 (≈ 3.11 µM) | 1.1 (≈ 4.88 µM) | 10 | 4 | 15.2 | 6.25 | Activity (Mus musculus [20]): 3%; Activity (Mus musculus [21]): 4%; Activity (Mus musculus [22]): 3%
CCc1cn([C@@H]2O[C@H](CO)[C@@H](O)[C@@H]2F)c(=O)[nH]c1=O | – | – | 1.5 | – | 18 | 8 | 19 | 9 | 0.99 (≈ 3.61 µM) | 2.7 (≈ 9.85 µM) | 12 | 3 | 10 | 6.5 | Activity (Mus musculus [23]): 5%; Activity (Mus musculus [24]): 2%; Activity (Mus musculus [25]): 0%; Activity (Mus musculus [26]): 3%; Activity (Mus musculus [27]): 6%
Cc1cn([C@@H]2O[C@H](CO)[C@@H](O)[C@@H]2F)c(=O)[nH]c1=O [5-METHYL-2'-FLUOROARAURACIL] | 2.7 | 2.67 | – | – | – | – | – | – | 1.3 (≈ 5 µM) | 0.13 (≈ 0.5 µM) | – | – | – | – | Activity (Cavia porcellus [28]): 5.33 days; Activity (Human alphaherpesvirus 1): 0.75
B1 | – | – | – | – | – | – | – | – | – | – | – | – | – | – | Ki [29]: 60 µM; Ki [30]: > 4920 µM; Ki [31]: 53 µM
